Tests used:
PC-3 [1] = assay: Antitumor activity against human PC3 cells xenografted in SCID mouse assessed as tumor growth inhibition at 55 mg/kg, ip administered 5 consecutive days in a week for two cycles measured after 2 cycles relative to control; assay type: functional; details: PC-3, ip, route intraperitoneal, read-out: TGI
In short: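 PC3 xenografts were grown in SCID mice (10^6 cells per inoculum), 14 mice (28 tumors) per group, dosed ip from about 100 mm3. The test agent was given in 5% Tween 80; paclitaxel was given in Cremophor diluted in saline, with a vehicle of 1:1 ethanol/Cremophor diluted 1:3 in saline. Volume and %ΔT/ΔC were derived from caliper readings twice weekly. Occurrence of primary tumors and of axillary and bone metastases was scored (n = 7). Two-tailed t test.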

BXPC-3 [2] = assay: Cell cycle arrest in human BxPC3 cells assessed as accumulation at >G2/M phase at 5 uM after 24 hrs using propidium iodide staining by FACS analysis (reference value: 6 %); assay type: functional
In short: (§1)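 Cells were plated 24 h before treatment and exposed for 24 h at final 0.5, 5, 15 and 50 μM in 0.5% DMSO, against vehicle-treated controls. Cells were then trypsinised and fixed in cold ethanol for 3 h at 4 °C. They were stained in a mix of RNase (200 μg/mL) and PI (1 mg/mL) for 45 min at room temperature in the dark. Flow cytometry used 488 nm excitation and 10 000 gated cells. Phase percentages were assigned from DNA content.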

BXPC-3 [3] = assay: Cell cycle arrest in human BxPC3 cells assessed as accumulation at >G2/M phase at 50 uM after 24 hrs using propidium iodide staining by FACS analysis (reference value: 6 %); assay type: functional; in short: as §1
BXPC-3 [4] = assay: Cell cycle arrest in human BxPC3 cells assessed as accumulation at sub G1 phase at 50 uM after 24 hrs using propidium iodide staining by FACS analysis (reference value: 9 %); assay type: functional; in short: as §1
BXPC-3 [5] = assay: Cell cycle arrest in human BxPC3 cells assessed as accumulation at >G2/M phase at 15 uM after 24 hrs using propidium iodide staining by FACS analysis (reference value: 6 %); assay type: functional; in short: as §1
HL-60(TB) = assay: Growth inhibition of human HL-60(TB) cells after 48 hrs by SRB assay; assay type: functional; details: HL-60, 48 h
In short: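 Cells kept in RPMI 1640 with 5% FCS at 37 °C, 5% CO2, and seeded 24 h before dosing. Compound given from DMSO at 10-fold dilutions, 100 to 0.01 μM, for 48 h. Cells fixed with TCA, stained with SRB, absorbance read at 540 nm. GI50 taken from a time-zero plate.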

PC-3 [6] = assay: Induction of apoptosis in human PC3 cells assessed as cleaved caspase3 containing cells at 15 uM by antibody-based FACS analysis (reference value: 3.2 %); assay type: functional
PC-3 [7] = assay: Induction of apoptosis in human PC3 cells assessed as healthy cells at 5 uM using annexin V/7-AAD by FACS analysis (reference value: 91 %); assay type: functional
PC-3 [8] = assay: Cell cycle arrest in human PC3 cells assessed as accumulation at G2 phase at 15 uM after 24 hrs using propidium iodide staining by FACS analysis (reference value: 12 %); assay type: functional
BXPC-3 [9] = assay: Induction of apoptosis in human BxPC3 cells assessed as late apoptosis at 0.5 uM using annexin V/7-AAD by FACS analysis (reference value: 9 %); assay type: functional
PC-3 [10] = assay: Cell cycle arrest in human PC3 cells assessed as accumulation at sub G1 phase at 15 uM after 24 hrs using propidium iodide staining by FACS analysis (reference value: 4 %); assay type: functional
[11] = Displacement of [3H]1,3-di-otolylguanidine from sigma 2 receptor in rat cerebral cortex membranes; assay type: cell membranes, Membrane
In short: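 Rat cerebral cortex membranes incubated with 5 nM [3H]DTG plus 300 nM (+)-pentazocine to mask σ1 sites, together with a range of test concentrations, 2 h at 22 °C in Tris-HCl, pH 7.4. Nonspecific binding defined with 10 μM haloperidol.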

PC-3 [12] = assay: Induction of apoptosis in human PC3 cells assessed as healthy cells at 0.5 uM using annexin V/7-AAD by FACS analysis (reference value: 91 %); assay type: functional
DU-145 = assay: Antitumor activity against human DU145 cells xenografted in SCID mouse assessed as tumor growth inhibition at 55 mg/kg, ip administered 5 consecutive days in a week for two cycles measured after 2 cycles relative to control; assay type: functional; details: DU-145, ip, route intraperitoneal, read-out: TGI
In short: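 DU145 xenografts were grown in SCID mice from 10^6-cell inocula, with at least 30 animals in total. Treatment started ip at a mean tumor volume of about 100 mm3. The test agent was given in 5% Tween 80; paclitaxel was dissolved in Cremophor and diluted in saline. Caliper volumes were taken twice weekly and %ΔT/ΔC calculated; two-tailed t test.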

PC-3 [13] = assay: Cell cycle arrest in human PC3 cells assessed as accumulation at G2 phase at 0.5 uM after 24 hrs using propidium iodide staining by FACS analysis (reference value: 12 %); assay type: functional
PC-3 [14] = assay: Cell cycle arrest in human PC3 cells assessed as accumulation at S phase at 5 uM after 24 hrs using propidium iodide staining by FACS analysis (reference value: 42 %); assay type: functional
BXPC-3 [15] = assay: Induction of apoptosis in human BxPC3 cells assessed as cleaved caspase3 containing cells at 0.5 uM by antibody-based FACS analysis (reference value: 8.2 %); assay type: functional
BXPC-3 [16] = assay: Cell cycle arrest in human BxPC3 cells assessed as accumulation at G2 phase at 5 uM after 24 hrs using propidium iodide staining by FACS analysis (reference value: 12 %); assay type: functional; in short: as §1
[17] = Displacement of [3H]batrachotoxin benzoate from Na+ channel after 60 mins by liquid scintillation counting
In short: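 Na+ channel site 2 binding: vesicle preparation (150−500 μg protein) incubated 60 min with 20−25 nM [3H]BTX-B and 50 μg Leiurius quinquestriatus venom. Buffer was 130 mM choline chloride, 50 mM HEPES/Tris pH 7.4, glucose, MgSO4, KCl, BSA. Filtered on GF/C with cold washes; scintillation counting. Nonspecific binding defined with 250 μM veratridine.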

PC-3 [18] = assay: Cell cycle arrest in human PC3 cells assessed as accumulation at G1 phase at 15 uM after 24 hrs using propidium iodide staining by FACS analysis (reference value: 36 %); assay type: functional
HCT-116 = assay: Growth inhibition of human HCT116 cells after 48 hrs by SRB assay; assay type: functional; details: HCT-116, 48 h
In short: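 Cells grown in RPMI 1640 with 5% heat-inactivated FCS, 2 mM L-glutamine and antibiotics, 37 °C, 5% CO2. Seeded at 3500–30000 cells/well and left 24 h before dosing. DMSO solutions added at 10-fold dilutions from 100 to 0.01 μM for 48 h. Cells TCA-fixed and SRB-stained, absorbance read at 540 nm; GI50 derived against the time-zero plate.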

BXPC-3 [19] = assay: Cell cycle arrest in human BxPC3 cells assessed as accumulation at sub G1 phase at 0.5 uM after 24 hrs using propidium iodide staining by FACS analysis (reference value: 9 %); assay type: functional; in short: as §1
[20] = read-out: LC50 (the source's name)

CN1CCN(CCCc2ccc(C(c3ccccc3)C34CC5CC(CC(C5)C3)C4)cc2)CC1 (stereo unspecified)
inhibition in vivo at 55 mg/kg (PC-3 [1]): 48%
Activity (BXPC-3 [2]): 5%
Activity (BXPC-3 [3]): 4%
Activity (BXPC-3 [4]): 23%
Activity (BXPC-3 [5]): 5%
GI50 (HL-60(TB)): 4.02 nM
TGI (HL-60(TB)): 7.88 nM
CC50 (HL-60(TB); [20]): 100 nM
Activity (PC-3 [6]): 2.5%
Activity (PC-3 [7]): 92%
Activity (PC-3 [8]): 11%
Activity (BXPC-3 [9]): 7%
Activity (PC-3 [10]): 25%
IC50 [11]: 85 nM
Activity (PC-3 [12]): 95%
inhibition in vivo at 55 mg/kg (DU-145): 71.4%
Activity (PC-3 [13]): 15%
Activity (PC-3 [14]): 36%
Activity (BXPC-3 [15]): 4%
Activity (BXPC-3 [16]): 10%
IC50 [17]: > 1000 nM
Activity (PC-3 [18]): 25%
GI50 (HCT-116): 3380 nM
TGI (HCT-116): 6050 nM
CC50 (HCT-116; [20]): 8.73 nM
Activity (BXPC-3 [19]): 11%
